From PubChem
The list is not random: actives were taken first. Their share in the collection is about 2.6%.
HIV Env fusion = inhibitors of HIV-1 Env-driven cell-cell fusion, primary screen, HeLa-JRFL effector, CEM21 target cells, luciferase. actives 1.1% (n = 360,000). inhibition, % at 12.3 µM. AID 651610, 2012;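 active means mean replicate inhibition score of at least 50 and every replicate individually at or above 50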
S100A4 inh HTS = inhibitors of S100A4-myosin IIA peptide binding, primary screen, biochemical, fluorescence polarization, TAMRA-MyoIIA peptide; inhibition, % at 10.7 µM; actives 0.14% (n = 360,000); Protein S100-A4 (Homo sapiens), P26447;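 active means mean inhibition of at least 70% across replicates, with every replicate also reaching that level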
Target sequence (P26447 whole entry, looked up): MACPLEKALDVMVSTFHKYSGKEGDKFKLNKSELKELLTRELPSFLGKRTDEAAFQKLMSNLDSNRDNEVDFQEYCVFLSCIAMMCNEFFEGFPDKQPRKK
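Test system – S100A4 monomer (human) · Compound – single-point compound testing · Schedule – 5 min incubation before reading · Probe or stimulus – TAMRA-labelled myosin IIA heavy-chain peptide probe, 5 nM · Benchmarks – neutral control DMSO, positive control TFP · Medium – Calcium-containing HEPES buffer, pH 7.2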
Vif imaging = HIV Vif self-association inhibitors, primary screen, imaging, HEK293T, single point. HEK293T cells, Vif self-association by quenched fluorescence, 24 h. actives 0.35% (n = 340,000). inhibition, % at 7.49 µM; in the data active means inhibition above about 50%, passing the limit was not always enough
FN deposit inh = inhibitors of fibronectin matrix deposition, primary screen, AH1F cells, Alexa488-fibronectin fluorescence, plate reader; AH1F fibroblasts, overnight; inhibition, % at 12.6 µM; actives 0.086% (n = 350,000); AID 743247, 2014;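 active means mean inhibition across replicates of 30% or more, regardless of how many single replicates reach that level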
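Assay system: AH1F fibroblast monolayer, labelled fibronectin deposition. Amount: 10000 cells per well. Also added: labelled fibronectin 24 nM. Compound: single-point pinned compound. Incubation: cell attachment 1 h, compound and FN exposure overnight. Detection: fluorescence after three HBSS washes, excitation 485 nm, emission 525 nm. Read-out: inhibition of fibronectin deposition signal.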
miR122 inh = miR-122 Renilla sensor signal increase in Huh7, primary screen, miR-122 inhibitor project, cell-based, single point, plate reader; Huh7 miR-122 Renilla luciferase sensor, 48 h; neutral wells = 0, positive control = 100; activation (reporter increase), % at 12.5 µM; actives 0.3% (n = 340,000);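 active means mean replicate activation score at least 90 and every replicate individually at or above 90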;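 further: higher luciferase means less miR-122 activity so hits act as miR-122 inhibitors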
rRNA inh HTS = reduced GFP signal of wild-type E. coli, primary screen, bacterial rRNA inhibitor project, GFP/RFP fluorescence, OD600, single point. actives 1.6% (n = 350,000). AID 720706, 2013. GFP signal change (wild-type ribosome), % (test concentration not listed). E. coli WT GFP vs humanized-ribosome RFP mutants, 24 h; hits give low values; DMSO median 0, no signal -100;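 active means significant combined selectivity score with lowered wild-type GFP, culture density cut under 30%, mutant RFP and density less affected; inactive means any of these conditions unmet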
A number is an active result; - = inactive; . = not tested or not shown; [ ] = another dose, or the depositor's remark.

SMILES | HIV Env fusion | S100A4 inh HTS | Vif imaging | FN deposit inh | miR122 inh | rRNA inh HTS
O=C(C[C@@H]1CC[C@@H](NC(=O)Nc2ccccc2F)[C@H](CO)O1)NCc1ccc(F)cc1 | . | - | . | . | . | -
C[C@H]1CN([C@@H](C)CO)C(=O)c2c(c3ccccc3n2C)-c2ccccc2CO[C@H]1CN(C)C(=O)C1CC1 | 61[16.7 µM] | - | . | - | . | -
COc1ccc(CCNC(=O)COC(=O)Cn2cnc3ccccc3c2=O)cc1 | - | - | - | - | 186.4 | -
COc1ccc(NC(=O)Nc2ccc3c(c2)C(=O)N([C@@H](C)CO)C[C@H](C)[C@H](CN(C)S(=O)(=O)c2ccc(Cl)cc2)O3)cc1 | 65.9[16.7 µM] | - | . | . | - | -
CC1CCN(c2cc(C#N)c(C#N)cc2[N+](=O)[O-])CC1 | - | . | 90 | - | - | .
Cc1ccccc1-c1ccc([C@@H]2[C@H]3CN(S(=O)(=O)c4cn(C)cn4)CCCCN3[C@H]2CO)cc1 | . | - | . | . | - | -
CCC(=O)N(C)C[C@H]1Oc2cc(-c3ccc(F)cc3)ccc2S(=O)(=O)N([C@H](C)CO)C[C@H]1C | - | - | . | - | - | -
Cc1ccc(NS(=O)(=O)c2cccc(C(=O)N(C)Cc3cccs3)c2)cc1 | - | - | - | - | 100.1 | -
C[C@H]1CCCCO[C@@H](CN(C)Cc2ccc(C(F)(F)F)cc2)[C@@H](C)CN([C@@H](C)CO)C(=O)c2cc(NC(=O)Nc3ccc(F)cc3)ccc2O1 | 87.2[16.7 µM] | - | . | - | - | -
COc1ccc(C(=O)N=c2sccn2C)cc1 | - | - | - | - | . | -
C[C@H](CO)N1C[C@H](C)[C@H](CN(C)C(=O)C2CCCCC2)OCCCC[C@H](C)Oc2ccc(NC(=O)Nc3cccc4ccccc34)cc2C1=O | - | - | . | . | - | -
CCOC(=O)C1CCN(C2=NC(=O)/C(=C/c3ccc(OC)c(OC)c3)S2)CC1 | - | - | - | - | - | -29.6
Cc1n(CC(=O)c2ccc(F)cc2)c2ccccc2[n+]1C | - | - | . | . | . | -
C=CC[C@H](CC(=O)NCCO)C(=O)N[C@H](COC(=O)[C@@H](CC=C)Cc1ccc(F)cc1)Cc1ccccc1 | 59 | - | - | - | - | -
CC(C)NC(=O)N(C)C[C@H]1Oc2ccc(NC(=O)c3ccncc3)cc2CC(=O)N([C@@H](C)CO)C[C@@H]1C | . | - | . | - | - | -
CCNS(=O)(=O)c1ccc(NC(=O)Nc2ccc3c(c2)OCO3)cc1 | - | - | . | - | . | -
COc1ccccc1C#Cc1cnc2c(c1)C(=O)N([C@H](C)CO)C[C@H](C)[C@@H](CN(C)C(C)=O)O2 | - | - | . | . | - | -
C[C@@H]1CN([C@@H](C)CO)C(=O)c2cc(NS(=O)(=O)c3cn(C)cn3)ccc2O[C@@H]1CN(C)S(=O)(=O)c1cccs1 | . | - | . | . | - | -
Cc1nnc(SCC(=O)Nc2sc3c(c2C(=O)c2ccccc2)CCCC3)s1 | 57.4 | . | - | - | - | .
COc1ccc(Cl)cc1NC(=O)C(C)NC(c1ccccc1)c1ccccc1 (stereo not given) | 59.0 | . | - | - | - | .
COc1ccc(CCN2C(=O)C=CC2=O)cc1OC | - | - | - | - | - | -
O=C(Nc1ccc2nc(-c3ccccc3)[nH]c2c1)c1ccco1 | - | . | - | - | - | .
CCN(CCCNC(=O)CC(C(=O)N1CCc2ccccc21)n1ccnc1)c1cccc(C)c1 (stereo not given) | 57 | . | - | - | - | .
Cc1cccc(N2CCN(C(=O)CNC(=O)c3cccc([N+](=O)[O-])c3)CC2)c1C | - | - | - | - | - | -19.0
COc1ccc(S(=O)(=O)N2c3cc(Cl)ccc3Oc3nc4ccccc4nc32)cc1 | . | . | 58.0 | . | - | .
SMILES | HIV Env fusion | S100A4 inh HTS | Vif imaging | FN deposit inh | miR122 inh | rRNA inh HTS
COc1cc2c(cc1NC(=O)c1ccco1)CCCC2 | . | - | . | . | - | -32.5
C[C@H]1CN([C@@H](C)CO)C(=O)CCCn2nncc2CO[C@@H]1CN(C)C(=O)Nc1ccc(F)cc1 | . | - | . | - | - | -
C=CCNC(=S)N1CCc2c([nH]c3ccccc23)C1C (stereo not given) | - | - | - | - | . | -33.4
CC(C)(C)OC(=O)NCCCCCc1cn(CC(=O)NCCCCCCCCCCC(=O)N2CCN(C(=O)OC(C)(C)C)CC2)nn1 | 57.0 | - | . | - | . | -
Nc1nn(-c2ccccc2)c(N)c1N=Nc1ccccc1F | - | - | . | - | . | -37
CC(C)C(=O)Nc1cc(S(=O)(=O)Nc2ccc(Cl)cc2)ccc1Cl | - | - | - | - | . | -
COc1cccc(OC)c1C(=O)Nc1ccc(N2CCN(C(=O)c3cccs3)CC2)cc1 | - | - | - | - | . | -
COc1ccccc1C#Cc1ccc2c(c1)[C@@H]1[C@@H](CCN1C(=O)Cc1ccccc1)[C@H](CO)N2 | . | - | . | - | . | -
O=c1[nH]cnc2c1c(-c1ccccc1)cn2-c1ccccc1 | - | - | - | - | - | -30.5
CCCn1c(NC(=O)c2ccccc2)nc2ccccc21 | . | . | - | . | - | .
O=C1CSC(=S)N1/N=C/c1cc(Br)c(O)c(Br)c1 | . | . | 70.2 | . | - | .
Cc1cc(C(=O)COc2ccc(Cl)cc2Br)c(C)n1C | - | - | - | - | . | -45
O=C(O)C[C@H]1C[C@H]2c3cc(NC(=O)NC4CCCCC4)ccc3O[C@H]2[C@H](CO)O1 | - | - | . | - | - | -
COc1cccc(NC(=S)N(Cc2ccc(Cl)cc2)Cc2ccc(C(=O)O)cc2)c1 | - | - | - | - | - | -32
CN1C(=O)c2cc(NC(=O)c3cccs3)ccc2OC[C@H]2O[C@@H](CC(=O)Nc3ccc4c(c3)COC4)CC[C@@H]21 | - | - | . | - | . | -
CN1c2ccc(-c3cccc(F)c3)cc2[C@@H]2[C@@H](CCN2C(=O)C2CC2)[C@H]1CO | . | - | . | - | - | -
COc1ccc2c3c(n(C)c2c1)[C@H](CO)N(S(C)(=O)=O)CC31CCN(CC2CCCC2)CC1 | . | - | . | . | . | -
COc1ccc(/C=C/C(=O)NCCc2nc3ccccc3[nH]2)cc1 | - | - | . | - | - | -25.8
COc1cc(C2=NOC(C(=O)NCc3ccc(F)cc3)C2)cc(OC)c1OC (stereo not given) | - | . | 60.2 | - | - | .
CC(C)CNC(=O)N1c2ccccc2Sc2ccccc21 | - | - | - | - | . | -
COc1ccc(S(=O)(=O)Nc2ccc3c(c2)C(=O)N([C@@H](C)CO)C[C@@H](C)[C@@H](CN(C)Cc2ccc(Oc4ccccc4)cc2)O3)cc1 | - | - | . | . | - | -
